The values that follow come from ChEMBL document CHEMBL3351900, “Conjugation of a nonspecific antiviral sapogenin with a specific HIV fusion inhibitor: a promising strategy for discovering new antiviral therapeutics” (J Med Chem, 2014).

SMILES strings stand for the structures. pEC50: −log10 of the molar value. Peptide text beside a SMILES is read from it. * marks the point of attachment. X3 = C=C(C)[C@@H]1CC[C@]2(C(=O)O)CC[C@]3(C)[C@H](CC[C@@H]4[C@@]5(C)CC[C@H](OC(=O)CCc6cn(CC(=O)*)nn6)C(C)(C)[C@@H]5CC[C@]43C)[C@@H]12; X8 = C[C@H]1[C@H](C)CC[C@]2(C(=O)O)CC[C@]3(C)C(=CC[C@@H]4[C@@]5(C)CC[C@H](OC(=O)CCc6cn(CC(=O)*)nn6)C(C)(C)[C@@H]5CC[C@]43C)[C@H]12; X7 = C[C@H]1[C@H](C)CC[C@]2(C(=O)OCc3cn(CC(=O)*)nn3)CC[C@]3(C)C(=CC[C@@H]4[C@@]5(C)CC[C@H](O)C(C)(C)[C@@H]5CC[C@]43C)[C@H]12; X6 = CC1(C)CC[C@]2(C(=O)O)CC[C@]3(C)C(=CC[C@@H]4[C@@]5(C)CC[C@H](OC(=O)CCc6cn(CC(=O)*)nn6)C(C)(C)[C@@H]5CC[C@]43C)[C@@H]2C1; X10 = CC1(C)CC[C@]2(C(=O)OCc3cn(CC(=O)*)nn3)CC[C@]3(C)C(=CC[C@@H]4[C@@]5(C)CC[C@H](O)C(C)(C)[C@@H]5CC[C@]43C)[C@@H]2C1; βAla = NCCC(=O)O A value given as a limit tells only on which side of the number the result lay.

The target of data set [1] is GP41 (Human immunodeficiency virus 1) (UniProt Q76270). Description: Ratio of EC50 for HIV1 gp41-induced cell-cell fusion between viral envelope expressing human HL2/3 cells to CD4/CCR5 receptor expressing TZM-bl cells with wash out to EC50 for HIV1 gp41-induced cell-cell fusion between viral envelope expressing human HL2/3 cells to CD4/CCR5 receptor expressing TZM-bl cells. In kind it is cell-based. In short, it runs like this: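 Peptides preincubated with TZM-bl cells at 37 °C for 1 h, with or without washing away unbound peptide. EC50 compared between washed and unwashed cells, giving the n-fold change. Triplicates, mean ± SD.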

Data set [2] in a line: Cytotoxicity against human MT2 cells after 4 days by XTT assay. In kind it is cell-based. The gist of the method:
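MT-2 cells (5 × 10⁵/mL) mixed with equal volumes of graded conjugate concentrations and held at 37 °C for 4 days. XTT (1 mg/mL) with 0.02 μM phenazine methosulfate added for 4 h, then A450 read. CC50 calculated from the dose–response.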

The test system of data set [3] is Human immunodeficiency virus 1. Description: Antiviral activity against HIV1 3B infected in human MT2 cells assessed as inhibition of viral p24 antigen production by ELISA. In kind it is functional, organism-based. Particulars: Human immunodeficiency virus 1, 3B. The gist of the method: (§1)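 MT-2 cells (1 × 10⁴) infected with 100 TCID₅₀ virus with or without peptides at graded concentrations. Culture supernatants collected on day 4 postinfection; p24 antigen quantified by ELISA. Percent inhibition and EC₅₀ calculated; tested in triplicate, mean ± standard deviation.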
Background: ELISA stands for enzyme-linked immunosorbent assay.

Data set [4] has as its system Human immunodeficiency virus 1. As to the kind of experiment: Antiviral activity against HIV1 BaL infected in human […] cells assessed as inhibition of viral replication. In kind it is functional, organism-based. Particulars: Human immunodeficiency virus 1, BaL. In short, it runs like this:
as §1

Data set [5] is described as follows: Selectivity index, ratio of CC50 for human MT2 cells to EC50 for HIV1 3B infected in human MT2 cells. The format is toxicity, cell-based. The settings on record: read-out: Ratio CC50/EC50.

Regarding `C=C(C)[C@@H]1CC[C@]2(C(=O)O)CC[C@]3(C)[C@H](CC[C@@H]4[C@@]5(C)CC[C@H](OC(=O)CCc6cn(CC(=O)NCCC(=O)N[C@@H](CC(N)=O)C(=O)N[C@@H](CC(N)=O)C(=O)N[C@@H](Cc7ccc(O)cc7)C(=O)N[C@H](C(=O)N[C@@H](CO)C(=O)N[C@@H](CC(C)C)C(=O)N[C@H](C(=O)N[C@@H](Cc7cnc[nH]7)C(=O)N[C@@H](CO)C(=O)N[C@@H](CC(C)C)C(=O)N[C@H](C(=O)N[C@@H](CCC(=O)O)C(=O)N[C@@H](CCC(=O)O)C(=O)N[C@@H](CO)C(=O)N[C@@H](CCC(N)=O)C(=O)N[C@@H](CC(N)=O)C(=O)N[C@@H](CCC(N)=O)C(=O)N[C@@H](CCC(N)=O)C(=O)N[C@@H](CCC(=O)O)C(=O)N[C@@H](CCCCN)C(=O)N[C@@H](CC(N)=O)C(=O)N[C@@H](CCC(=O)O)C(=O)N[C@@H](CCC(N)=O)C(=O)N[C@@H](CCC(=O)O)C(=O)N[C@@H](CC(C)C)C(=O)N[C@@H](CC(C)C)C(N)=O)[C@@H](C)CC)[C@@H](C)CC)[C@@H](C)O)nn6)C(C)(C)[C@@H]5CC[C@]43C)[C@@H]12` ({X3-βAla}-NNYTSLIHSLIEESQNQQEKNEQELL-NH2), the Ratio EC50 in data set [1] was above 85. Besides, in data set [2], the CC50 at 96 h was above 25000 nM. The pEC50 in data set [3] is 6.88; in data set [4] it was 7.01. The selectivity ratio in data set [5] was above 187.

In the case of `CC[C@H](C)[C@H](NC(=O)[C@H](CC(C)C)NC(=O)[C@H](CO)NC(=O)[C@H](Cc1cnc[nH]1)NC(=O)[C@@H](NC(=O)[C@H](CC(C)C)NC(=O)[C@H](CO)NC(=O)[C@@H](NC(=O)[C@H](Cc1ccc(O)cc1)NC(=O)[C@H](CC(N)=O)NC(=O)[C@H](CC(N)=O)NC(=O)CCNC(=O)Cn1cc(CCC(=O)O[C@H]2CC[C@]3(C)[C@H]4CC=C5[C@@H]6CC(C)(C)CC[C@]6(C(=O)O)CC[C@@]5(C)[C@]4(C)CC[C@H]3C2(C)C)nn1)[C@@H](C)O)[C@@H](C)CC)C(=O)N[C@@H](CCC(=O)O)C(=O)N[C@@H](CCC(=O)O)C(=O)N[C@@H](CO)C(=O)N[C@@H](CCC(N)=O)C(=O)N[C@@H](CC(N)=O)C(=O)N[C@@H](CCC(N)=O)C(=O)N[C@@H](CCC(N)=O)C(=O)N[C@@H](CCC(=O)O)C(=O)N[C@@H](CCCCN)C(=O)N[C@@H](CC(N)=O)C(=O)N[C@@H](CCC(=O)O)C(=O)N[C@@H](CCC(N)=O)C(=O)N[C@@H](CCC(=O)O)C(=O)N[C@@H](CC(C)C)C(=O)N[C@@H](CC(C)C)C(N)=O` ({X6-βAla}-NNYTSLIHSLIEESQNQQEKNEQELL-NH2), the CC50 at 96 h in data set [2] is above 25000 nM. Moreover, the pEC50 in data set [3] is 7.03; in data set [4], 6.82. Also, in data set [5], the selectivity ratio was above 266.

`CC[C@H](C)[C@H](NC(=O)[C@H](CC(C)C)NC(=O)[C@H](CO)NC(=O)[C@H](Cc1cnc[nH]1)NC(=O)[C@@H](NC(=O)[C@H](CC(C)C)NC(=O)[C@H](CO)NC(=O)[C@@H](NC(=O)[C@H](Cc1ccc(O)cc1)NC(=O)[C@H](CC(N)=O)NC(=O)[C@H](CC(N)=O)NC(=O)CCNC(=O)Cn1cc(COC(=O)[C@]23CC[C@@H](C)[C@H](C)[C@H]2C2=CC[C@@H]4[C@@]5(C)CC[C@H](O)C(C)(C)[C@@H]5CC[C@@]4(C)[C@]2(C)CC3)nn1)[C@@H](C)O)[C@@H](C)CC)C(=O)N[C@@H](CCC(=O)O)C(=O)N[C@@H](CCC(=O)O)C(=O)N[C@@H](CO)C(=O)N[C@@H](CCC(N)=O)C(=O)N[C@@H](CC(N)=O)C(=O)N[C@@H](CCC(N)=O)C(=O)N[C@@H](CCC(N)=O)C(=O)N[C@@H](CCC(=O)O)C(=O)N[C@@H](CCCCN)C(=O)N[C@@H](CC(N)=O)C(=O)N[C@@H](CCC(=O)O)C(=O)N[C@@H](CCC(N)=O)C(=O)N[C@@H](CCC(=O)O)C(=O)N[C@@H](CC(C)C)C(=O)N[C@@H](CC(C)C)C(N)=O` ({X7-βAla}-NNYTSLIHSLIEESQNQQEKNEQELL-NH2) gave a CC50 at 96 h in data set [2] above 25000 nM. The pEC50 in data set [3] is 6.25; in data set [4], 6.54. In addition, the selectivity ratio in data set [5] is above 44.

For `CC[C@H](C)[C@H](NC(=O)[C@H](CC(C)C)NC(=O)[C@H](CO)NC(=O)[C@H](Cc1cnc[nH]1)NC(=O)[C@@H](NC(=O)[C@H](CC(C)C)NC(=O)[C@H](CO)NC(=O)[C@@H](NC(=O)[C@H](Cc1ccc(O)cc1)NC(=O)[C@H](CC(N)=O)NC(=O)[C@H](CC(N)=O)NC(=O)CCNC(=O)Cn1cc(CCC(=O)O[C@H]2CC[C@]3(C)[C@H]4CC=C5[C@@H]6[C@@H](C)[C@H](C)CC[C@]6(C(=O)O)CC[C@@]5(C)[C@]4(C)CC[C@H]3C2(C)C)nn1)[C@@H](C)O)[C@@H](C)CC)C(=O)N[C@@H](CCC(=O)O)C(=O)N[C@@H](CCC(=O)O)C(=O)N[C@@H](CO)C(=O)N[C@@H](CCC(N)=O)C(=O)N[C@@H](CC(N)=O)C(=O)N[C@@H](CCC(N)=O)C(=O)N[C@@H](CCC(N)=O)C(=O)N[C@@H](CCC(=O)O)C(=O)N[C@@H](CCCCN)C(=O)N[C@@H](CC(N)=O)C(=O)N[C@@H](CCC(=O)O)C(=O)N[C@@H](CCC(N)=O)C(=O)N[C@@H](CCC(=O)O)C(=O)N[C@@H](CC(C)C)C(=O)N[C@@H](CC(C)C)C(N)=O` ({X8-βAla}-NNYTSLIHSLIEESQNQQEKNEQELL-NH2), the CC50 at 96 h in data set [2] was above 25000 nM. Further, the pEC50 in data set [3] was 6.41; in data set [4], 6.95. Moreover, the selectivity ratio in data set [5] was above 64.

`CC[C@H](C)[C@H](NC(=O)[C@H](CC(C)C)NC(=O)[C@H](CO)NC(=O)[C@H](Cc1cnc[nH]1)NC(=O)[C@@H](NC(=O)[C@H](CC(C)C)NC(=O)[C@H](CO)NC(=O)[C@@H](NC(=O)[C@H](Cc1ccc(O)cc1)NC(=O)[C@H](CC(N)=O)NC(=O)[C@H](CC(N)=O)NC(=O)CCNC(=O)Cn1cc(COC(=O)[C@]23CCC(C)(C)C[C@H]2C2=CC[C@@H]4[C@@]5(C)CC[C@H](O)C(C)(C)[C@@H]5CC[C@@]4(C)[C@]2(C)CC3)nn1)[C@@H](C)O)[C@@H](C)CC)C(=O)N[C@@H](CCC(=O)O)C(=O)N[C@@H](CCC(=O)O)C(=O)N[C@@H](CO)C(=O)N[C@@H](CCC(N)=O)C(=O)N[C@@H](CC(N)=O)C(=O)N[C@@H](CCC(N)=O)C(=O)N[C@@H](CCC(N)=O)C(=O)N[C@@H](CCC(=O)O)C(=O)N[C@@H](CCCCN)C(=O)N[C@@H](CC(N)=O)C(=O)N[C@@H](CCC(=O)O)C(=O)N[C@@H](CCC(N)=O)C(=O)N[C@@H](CCC(=O)O)C(=O)N[C@@H](CC(C)C)C(=O)N[C@@H](CC(C)C)C(N)=O` ({X10-βAla}-NNYTSLIHSLIEESQNQQEKNEQELL-NH2) returned a CC50 at 96 h in data set [2] above 25000 nM. Besides, the pEC50 was 6.43 in data set [3] and 6.30 in data set [4]. In data set [5], the selectivity ratio is above 68.

What is called CC50 is the concentration giving 50% cytotoxicity. The pEC50 is the negative decadic logarithm of the EC50, by convention in mol/L.
